What was measured:
[1] = target: Dual specificity tyrosine-phosphorylation-regulated kinase 1A (Homo sapiens) (UniProt Q13627); test: Inhibition of N-terminal His-tagged human Dyrk1A (126 to 490 residues) expressed in Escherichia coli BL21 (DE3) cells at 1 uM using Woodtide as substrate assessed as remaining enzyme activity after 10 mins in presence of [gamma-32P]-ATP by microbeta scintillation counting method
Procedure, shortened: (§1)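 Recombinant DYRK1A kinase assay with Woodtide as the peptide substrate and ATP at 100 μM. Each compound was tested at two concentrations, 1 μM and 10 μM. Results are given as the percentage of DYRK1A activity remaining relative to the uninhibited enzyme.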

[2] = target: Dual specificity tyrosine-phosphorylation-regulated kinase 1A (Homo sapiens) (UniProt Q13627); test: Inhibition of N-terminal His-tagged human Dyrk1A (126 to 490 residues) expressed in Escherichia coli BL21 (DE3) cells at 10 uM using Woodtide as substrate assessed as remaining enzyme activity after 10 mins in presence of [gamma-32P]-ATP by microbeta scintillation counting method; procedure, shortened: as §1

| SMILES | Activity [1] | Activity [2] |
| --- | --- | --- |
| Oc1ccc(-c2nnc3cncc(OCCc4cccc(O)c4)n23)cc1 | 94% | 91% |
| Oc1ccc(-c2cnc3nccc(-c4ccc(O)cc4)c3c2)cc1 | 67% | 30% |
| Oc1ccc(-c2nc[nH]c2-c2ccc(O)cc2)cc1 | 100% | 79% |
| Oc1ccc(-c2ccnc(-c3cc(-c4ccc(O)cc4)n[nH]3)c2)cc1 | 64% | 9% |
| Oc1ccc(-c2cnc3[nH]cc(-c4ccc(O)cc4)c3c2)cc1 | 3.3% | 3.3% |
| CC(=O)Nc1nc2ccc(-c3ccc(O)cc3)cc2n1-c1ccc(O)cc1 | 106% | 107% |
| Oc1ccc2c(c1)CNc1cc(O)ccc1N2 | 104% | 113% |

The remaining lines, values ahead:

| Activity [1] | Activity [2] | SMILES |
| --- | --- | --- |
| 74% | 43% | Nc1nc2ccc(-c3ccc(O)cc3)cc2n1-c1ccc(O)cc1 |
| 104% | 102% | O=C(Nc1cccc(O)c1)c1cncc2nnc(-c3ccc(O)cc3)n12 |
| 110% | 98% | Oc1ccc(-c2ccc(-c3cc(-c4ccc(O)cc4)n[nH]3)nc2)cc1 |
| 90% | 83% | Oc1ccc(-c2ccnc(-c3cc(-c4ccc(O)cc4)ccn3)c2)cc1 |
| 94% | 99% | Oc1ccc(CCOc2cncc3nnc(-c4ccc(O)cc4)n23)cc1 |
| 99% | 99% | O=C(Nc1ccc(O)cc1)c1cncc2nnc(-c3ccc(O)cc3)n12 |
